ChEMBL document CHEMBL3769381 (J Med Chem, 2016)
Activity calls are given as the source filed them. The rule behind the calls is not given here.

Legend:
[1] = molecular target: T1, Adenosine receptor A1 (Homo sapiens) (UniProt P30542); experiment: Agonist activity at human Adenosine A1 receptor expressed in yeast cells coexpressed with chimeric GPA1/Galphai1 at 100 uM after 16 hrs by beta galactosidase reporter gene assay; type: cell-based
T1 sequence (whole entry): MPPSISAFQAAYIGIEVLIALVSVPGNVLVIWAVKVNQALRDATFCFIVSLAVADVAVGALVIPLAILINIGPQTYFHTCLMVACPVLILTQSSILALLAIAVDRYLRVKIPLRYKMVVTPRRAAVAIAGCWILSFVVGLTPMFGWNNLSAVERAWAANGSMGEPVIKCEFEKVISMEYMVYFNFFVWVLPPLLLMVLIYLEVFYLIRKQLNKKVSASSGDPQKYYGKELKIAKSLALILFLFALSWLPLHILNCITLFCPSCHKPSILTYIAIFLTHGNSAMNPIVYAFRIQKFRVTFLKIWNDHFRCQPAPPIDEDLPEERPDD
Procedure, shortened: (§1)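 Human receptor expressed from GAPDH promoter (p426-GPD) in Δfar1 FUS1-lacZ yeast with Gpa1p(1-467) carrying the 5 C-terminal Gα residues. Cells are grown overnight in SD-URA at 30°C, diluted 1:10 and grown 8 h. They are set to OD600 0.02 and given compound at 1% v/v DMSO for 16 h at 30°C. A2A strain is grown in SD-URA-HIS, with 5 mM 3-amino-triazole in treatment media. Read-out: ONPG, (OD430−OD620)/OD620.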

[2] = molecular target: T2, Adenosine receptor A2b (Homo sapiens) (UniProt P29275); experiment: Agonist activity at human Adenosine A2B receptor expressed in yeast cells coexpressed with chimeric GPA1/Galphas at 100 µM after 16 hrs by beta-galactosidase reporter gene assay; type: cell-based
T2 sequence (whole entry): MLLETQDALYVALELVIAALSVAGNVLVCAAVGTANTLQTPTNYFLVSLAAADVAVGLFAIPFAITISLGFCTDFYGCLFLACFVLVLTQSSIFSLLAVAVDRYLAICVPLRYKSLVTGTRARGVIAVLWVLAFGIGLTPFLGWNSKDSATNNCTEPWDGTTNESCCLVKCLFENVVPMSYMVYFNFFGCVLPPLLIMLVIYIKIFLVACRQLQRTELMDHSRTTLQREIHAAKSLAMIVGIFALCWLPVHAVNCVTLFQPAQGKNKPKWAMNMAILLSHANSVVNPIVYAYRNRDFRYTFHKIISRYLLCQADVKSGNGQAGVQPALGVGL
Procedure, shortened: (§2)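 Yeast (Δfar1, FUS1-lacZ) express A2BR from the GAPDH promoter alongside Gpa1p/Gαs chimera. The OD600 is 0.02 and compound is added in 1% v/v DMSO for 16 h at 30°C. β-Galactosidase is read with ONPG at OD430, normalised as (OD430−OD620)/OD620. […] Three-parameter logistic fit gives EC50 and Emax. Data are from 5-8 independent experiments.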

[3] = molecular target: T2, Adenosine receptor A2b (Homo sapiens); experiment: Binding affinity to human Adenosine A2B receptor expressed in yeast cells coexpressed with GPA1/Galphas; type: cell-based
Procedure, shortened: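 pKA is derived by non-linear regression of the operational model of agonism applied to 16 h yeast FUS1-lacZ concentration-response data, with A2BR coupled to the GPA1/Gαs chimera.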

[4] = molecular target: T1, Adenosine receptor A1 (Homo sapiens)
[5] = molecular target: T2, Adenosine receptor A2b (Homo sapiens); experiment: Agonist activity at human Adenosine A2B receptor expressed in yeast cells coexpressed with chimeric GPA1/Galphas after 16 hrs by beta-galactosidase reporter gene assay relative to NECA; type: cell-based; procedure, shortened: as §2
[6] = molecular target: T3, Adenosine receptor A3 (Homo sapiens) (UniProt P0DMS8); experiment: Agonist activity at human Adenosine A3 receptor transfected in CHO-K1 cells assessed as inhibition of forskolin-stimulated cAMP production after 30 mins by multimode microplate reader analysis relative to total forskolin; type: functional, cell-based; design: concentration or dose not given beside the values
T3 sequence (whole entry): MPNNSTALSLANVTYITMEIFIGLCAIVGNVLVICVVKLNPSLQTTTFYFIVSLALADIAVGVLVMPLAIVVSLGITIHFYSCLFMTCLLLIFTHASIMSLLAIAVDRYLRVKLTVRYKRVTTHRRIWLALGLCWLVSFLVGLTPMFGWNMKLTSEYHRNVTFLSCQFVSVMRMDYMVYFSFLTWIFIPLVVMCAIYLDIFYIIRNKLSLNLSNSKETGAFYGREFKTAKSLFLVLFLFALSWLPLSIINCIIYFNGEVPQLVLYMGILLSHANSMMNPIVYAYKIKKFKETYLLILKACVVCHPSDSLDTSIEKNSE
Procedure, shortened: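 CHO-K1 cells are transiently transfected with receptor (2 µg DNA, FuGene 6) and harvested at 48 h. Cells are resuspended in PBS with 0.1% BSA and 25 µM rolipram, at 2500 cells/well. They are co-incubated with 10 µM forskolin and ligand (10 pM to 1 µM) for 30 min at room temperature. cAMP is measured by LANCE kit. Data are expressed as % of the 10 µM forskolin response.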

Adenosine receptor A2a [7] = molecular target: T4, Adenosine receptor A2a (Homo sapiens, UniProt P29274)
T4 sequence (P29274 whole entry): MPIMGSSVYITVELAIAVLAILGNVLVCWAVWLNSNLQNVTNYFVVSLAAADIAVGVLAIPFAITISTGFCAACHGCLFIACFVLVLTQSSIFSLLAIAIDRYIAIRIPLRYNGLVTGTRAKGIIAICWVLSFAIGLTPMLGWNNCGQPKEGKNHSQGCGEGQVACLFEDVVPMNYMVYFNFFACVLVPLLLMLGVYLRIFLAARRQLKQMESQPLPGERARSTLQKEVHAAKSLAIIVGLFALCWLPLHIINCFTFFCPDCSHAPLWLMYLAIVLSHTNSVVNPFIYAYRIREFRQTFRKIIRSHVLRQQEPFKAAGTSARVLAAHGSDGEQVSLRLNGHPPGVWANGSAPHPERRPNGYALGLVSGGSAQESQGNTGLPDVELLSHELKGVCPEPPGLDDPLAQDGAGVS

Adenosine receptor A1 [8] = molecular target: T5, Adenosine receptor A1 (Homo sapiens, UniProt P30542); experiment: Agonist activity at human Adenosine A1 receptor expressed in yeast cells coexpressed with chimeric GPA1/Galphai1 after 16 hrs by beta galactosidase reporter gene assay; type: cell-based
T5 sequence (P30542 whole entry): T1 sequence (whole entry)

Adenosine receptor A2a [9] = molecular target: T4, Adenosine receptor A2a; experiment: Agonist activity at human Adenosine A2A receptor expressed in yeast cells coexpressed with chimeric GPA1/Galphas after 16 hrs by beta-galactosidase reporter gene assay; type: cell-based
[10] = molecular target: T2, Adenosine receptor A2b (Homo sapiens); experiment: (§3) Agonist activity at human Adenosine A2B receptor expressed in yeast cells coexpressed with chimeric GPA1/Galphas after 16 hrs by beta-galactosidase reporter gene assay; type: cell-based
Procedure, shortened: (§4)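 Yeast (Δfar1, FUS1-lacZ) express A2BR from the GAPDH promoter alongside Gpa1p/Gαs chimera. The OD600 is 0.02 and compound is added in 1% v/v DMSO for 16 h at 30°C. β-Galactosidase is read with ONPG at OD430, normalised as (OD430−OD620)/OD620. Three-parameter logistic fit gives EC50 and Emax. Data are from 5-8 independent experiments.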

Adenosine receptor A1 [11] = molecular target: T5, Adenosine receptor A1; experiment: Agonist activity at human Adenosine A1 receptor transfected in CHO-K1 cells assessed as inhibition of forskolin-stimulated cAMP production after 30 mins by multimode microplate reader analysis; type: functional, cell-based
Adenosine receptor A3 = molecular target: T6, Adenosine receptor A3 (Homo sapiens, UniProt P0DMS8); experiment: (§5) Agonist activity at human Adenosine A3 receptor transfected in CHO-K1 cells assessed as inhibition of forskolin-stimulated cAMP production after 30 mins by multimode microplate reader analysis; type: functional, cell-based
T6 sequence (P0DMS8 whole entry): T3 sequence (whole entry)
Procedure, shortened: (§6)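 CHO-K1 cells are transiently transfected with receptor (2 µg DNA, FuGene 6) and harvested at 48 h. They are co-incubated with 10 µM forskolin and ligand (10 pM to 1 µM) for 30 min at room temperature. cAMP is measured by LANCE kit. Data are expressed as % of the 10 µM forskolin response.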

[12] = molecular target: T1, Adenosine receptor A1 (Homo sapiens); remark: listed apart in the source
[13] = molecular target: T3, Adenosine receptor A3 (Homo sapiens); experiment: as §5; type: functional, cell-based; procedure, shortened: as §6
Adenosine receptor A2a [14] = molecular target: T4, Adenosine receptor A2a; experiment: Agonist activity at human Adenosine A2A receptor expressed in yeast cells coexpressed with chimeric GPA1/Galphas at 100 uM after 16 hrs by beta-galactosidase reporter gene assay; type: cell-based; procedure, shortened: as §1
Adenosine receptor A2a [15] = molecular target: T4, Adenosine receptor A2a; remark: listed apart in the source
[16] = molecular target: T2, Adenosine receptor A2b (Homo sapiens)
Adenosine receptor A2b = molecular target: T7, Adenosine receptor A2b (Homo sapiens, UniProt P29275); experiment: as §3; type: cell-based; procedure, shortened: as §4
T7 sequence (P29275 whole entry): T2 sequence (whole entry)

Row | SMILES | Activity [1] | Activity [2] | pKA [3] | pKA [4] | Emax [5] | Activity [6] | pKA (Adenosine receptor A2a [7]) | EC50 (Adenosine receptor A1 [8]) | pEC50 (Adenosine receptor A2a [9]) | pEC50 [10] | IC50 (Adenosine receptor A1 [11]) | IC50 (Adenosine receptor A3) | log(activity) [12] | pIC50 [13] | Activity (Adenosine receptor A2a [14]) | log(activity) (Adenosine receptor A2a [15]) | log(activity) [16] | EC50 (Adenosine receptor A2a [9]) | EC50 (Adenosine receptor A2b)
1 | O[C@@H]1[C@H](O)[C@@H](CSc2ccccc2F)O[C@H]1n1cnc2c(NC34CC5CC(CC(C5)C3)C4)ncnc21 | inactive | inactive | inactive | inactive |  |  |  |  |  |  |  |  |  |  |  |  |  |  | 
2 | OC[C@H]1O[C@@H](n2cnc3c(N[C@@H]4CCC[C@H]4OCc4ccccc4)ncnc32)[C@H](O)[C@@H]1O |  |  | inactive | 4.9 | inactive | inactive | inactive |  |  |  |  |  |  |  |  |  |  |  | 
3 | CCNC(=O)[C@H]1O[C@@H](n2cnc3c(NC45CC6CC(CC(O)(C6)C4)C5)ncnc32)[C@H](O)[C@@H]1O |  |  | inactive | 3.5 | inactive | -32.7% | inactive | 100000 nM | inactive | inactive | 37.2 nM | 79.4 nM | 1 |  |  |  |  |  | 
4 | Nc1ncnc2c1ncn2[C@@H]1O[C@H](CO)[C@@H](O)[C@H]1O |  |  | 3.8 |  | 70.4% |  |  |  |  |  |  |  |  |  |  |  |  |  | 
5 | CCNC(=O)[C@H]1O[C@@H](n2cnc3c(N)nc(NCCc4ccc(CCC(=O)O)cc4)nc32)[C@H](O)[C@@H]1O |  |  | 3.4 | 2.1 | 59.1% |  |  |  |  |  |  |  |  |  |  |  |  |  | 
6 | CCNC(=O)[C@H]1O[C@@H](n2cnc3c(N)ncnc32)[C@H](O)[C@@H]1O |  |  | 4.2 | 4.4 |  | -44.1% |  |  |  |  |  |  |  |  |  |  |  |  | 
7 | CCNC(=O)[C@H]1O[C@@H](n2cnc3c(NC45CC6CC(CC(C6)C4)C5)ncnc32)[C@H](O)[C@@H]1O |  |  | inactive | 4.2 | inactive | inactive | inactive | 3980 nM | inactive | inactive | 2.88 nM |  | 1.2 | inactive |  |  |  |  | 
8 | CCNC(=O)[C@H]1O[C@@H](n2cnc3c(N[C@H]4C[C@H]5CCC[C@@H](C4)N5C)ncnc32)[C@H](O)[C@@H]1O |  | inactive | inactive | inactive |  |  | inactive |  |  |  |  |  |  |  | inactive |  |  |  | 
9 | CCNC(=O)[C@H]1O[C@@H](n2cnc3c(N4[C@@H]5CCC[C@H]4C[C@H](N)C5)ncnc32)[C@H](O)[C@@H]1O | inactive | inactive | inactive | inactive |  |  | inactive |  |  |  |  |  |  |  | inactive |  |  |  | 
10 | OC[C@H]1O[C@@H](n2cnc3c(NC4CCCC4)nc(Cl)nc32)[C@H](O)[C@@H]1O |  |  | 4.4 |  | 30.6% | -46.6% | 4.7 |  |  |  |  |  | 0.6 |  |  | -0.1 | 3.5 |  | 
11 | CCNC(=O)[C@H]1O[C@@H](n2cnc3c(N[C@@H]4CCC[C@H]4O)ncnc32)[C@H](O)[C@@H]1O |  |  | 4.2 | 4.8 | 49.2% | -37.9% | 4.6 | 316 nM |  |  | 6.17 nM | 2.29 nM | 1.6 |  |  | 0.3 | -0.2 | 5750 nM | 331000 nM
12 | CN1[C@@H]2CCC[C@H]1C[C@@H](Nc1ncnc3c1ncn3[C@@H]1O[C@H](CO)[C@@H](O)[C@H]1O)C2 |  | inactive | inactive | inactive |  |  | inactive |  |  |  |  |  |  |  | inactive |  |  |  | 
13 | OC[C@H]1O[C@@H](n2cnc3c(N[C@@H]4CCC[C@H]4O)ncnc32)[C@H](O)[C@@H]1O |  |  | inactive | 5.5 | inactive | -35.1% | inactive | 631 nM | inactive | inactive | 4.37 nM | 27.5 nM | 0.7 |  |  |  |  |  | 
14 | OC[C@H]1O[C@@H](n2cnc3c(NC45CC6CC(CC(C6)C4)C5)ncnc32)[C@H](O)[C@@H]1O |  |  | inactive | 3 | inactive | inactive | inactive | 15800 nM | inactive | inactive | 19.1 nM |  | 1.8 | inactive |  |  |  |  | 
15 | CN1[C@@H]2CCC[C@H]1C[C@@H](Nc1ncnc3c1ncn3[C@@H]1O[C@H](CSc3ccccc3F)[C@@H](O)[C@H]1O)C2 | inactive | inactive | inactive | inactive |  |  | inactive |  |  |  |  |  |  |  | inactive |  |  |  | 
16 | CCNC(=O)[C@H]1O[C@@H](n2cnc3c(N4[C@@H]5CCC[C@H]4C[C@H](N(C)C)C5)ncnc32)[C@H](O)[C@@H]1O | inactive | inactive | inactive | inactive |  |  | inactive |  |  |  |  |  |  |  | inactive |  |  |  | 
17 | CCNC(=O)[C@H]1O[C@@H](n2cnc3c(NC4C5CC6CC(C5)CC4C6)ncnc32)[C@H](O)[C@@H]1O (stereo not given in full) |  |  | inactive | 2.4 | inactive | inactive | inactive | 15800 nM | inactive | inactive | 0.398 nM |  | 2.4 | inactive |  |  |  |  | 
